Experiment [1] has as its target Tyrosine-protein kinase ABL2 (Homo sapiens) (UniProt P42684). The experiment in a line: Inhibition of ABL2 at 1 uM. The procedure, abridged: (§1)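 Ambit KINOMEscan screen at a single concentration across a 250–400 kinase panel, recorded as percent inhibition. Selectivity was expressed as S(90), the fraction of kinases inhibited >90%.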
Experiment [2] has as its target Aurora kinase B (Homo sapiens) (UniProt Q96GD4). Kind of experiment: Inhibition of AURKB at 1 uM. Summed up: as §1
The target of experiment [3] is Activin receptor type-1-like (Homo sapiens) (UniProt P37023). Kind of experiment: Inhibition of ACVRL1 at 1 uM. Summed up:
as §1

The target in experiment [4] is Tyrosine-protein kinase Fyn (Homo sapiens) (UniProt P06241). Kind of experiment: Inhibition of FYN at 1 uM. Summed up: (§2)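 Single-concentration screen on the Ambit KINOMEscan platform, run against a panel of 250–400 kinases. Per-kinase inhibition was also summarized as S(90), the fraction of kinases inhibited by more than 90%.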
The subject of experiment [5] is Epidermal growth factor receptor (Homo sapiens), P00533 [L858R]. The experiment in a line: Inhibition of EGFR L858R mutant at 1 uM. The format is protein assay. The procedure, abridged: (§3)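 Single-concentration screen using Ambit Bioscience KINOMEscan technology across a panel of 250–400 kinases. Per-kinase inhibition from this screen was summarized as S(90), the fraction of kinases inhibited by more than 90%.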

The target of experiment [6] is Calcium/calmodulin-dependent protein kinase type II subunit delta (Homo sapiens) (UniProt Q13557). The experiment in a line: Inhibition of CAMK2D at 1 uM. The procedure, abridged:
as §1

Experiment [7] concerns the target Epidermal growth factor receptor (Homo sapiens) (UniProt P04626+P00533+Q15303+P21860). Kind of experiment: Inhibition of EGFR S752-I759del mutant at 1 uM. The format is protein assay. Summed up: as §3
The target in experiment [8] is Mitogen-activated protein kinase 14 (Homo sapiens) (UniProt Q16539). Kind of experiment: Inhibition of p38-alpha at 1 uM.
The target in experiment [9] is Insulin receptor (Homo sapiens) (UniProt P06213). The experiment in a line: Inhibition of INSR at 1 uM. The procedure, abridged: as §2
Sequence of Insulin receptor (Homo sapiens) (P06213 28-758 limits assumed): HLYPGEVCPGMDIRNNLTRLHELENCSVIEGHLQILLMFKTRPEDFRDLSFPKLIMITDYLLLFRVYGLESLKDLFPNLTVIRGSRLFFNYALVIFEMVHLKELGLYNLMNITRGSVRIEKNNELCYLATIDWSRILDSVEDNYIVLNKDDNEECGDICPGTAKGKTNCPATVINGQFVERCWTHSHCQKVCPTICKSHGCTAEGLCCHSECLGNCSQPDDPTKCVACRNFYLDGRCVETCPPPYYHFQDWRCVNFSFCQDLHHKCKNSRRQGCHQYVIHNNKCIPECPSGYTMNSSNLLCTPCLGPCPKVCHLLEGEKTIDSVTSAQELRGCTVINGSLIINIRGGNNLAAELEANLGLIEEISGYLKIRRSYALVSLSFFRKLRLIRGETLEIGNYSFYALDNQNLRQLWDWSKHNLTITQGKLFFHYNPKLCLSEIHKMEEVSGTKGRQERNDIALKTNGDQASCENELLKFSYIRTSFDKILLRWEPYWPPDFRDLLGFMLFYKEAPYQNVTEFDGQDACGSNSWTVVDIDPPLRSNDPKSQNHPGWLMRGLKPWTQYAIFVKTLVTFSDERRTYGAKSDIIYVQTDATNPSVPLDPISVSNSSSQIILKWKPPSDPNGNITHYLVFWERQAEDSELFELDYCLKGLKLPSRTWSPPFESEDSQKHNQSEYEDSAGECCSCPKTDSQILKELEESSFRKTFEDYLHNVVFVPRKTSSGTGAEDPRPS
Sequence of Insulin receptor (Homo sapiens) (P06213 763-1382 limits assumed): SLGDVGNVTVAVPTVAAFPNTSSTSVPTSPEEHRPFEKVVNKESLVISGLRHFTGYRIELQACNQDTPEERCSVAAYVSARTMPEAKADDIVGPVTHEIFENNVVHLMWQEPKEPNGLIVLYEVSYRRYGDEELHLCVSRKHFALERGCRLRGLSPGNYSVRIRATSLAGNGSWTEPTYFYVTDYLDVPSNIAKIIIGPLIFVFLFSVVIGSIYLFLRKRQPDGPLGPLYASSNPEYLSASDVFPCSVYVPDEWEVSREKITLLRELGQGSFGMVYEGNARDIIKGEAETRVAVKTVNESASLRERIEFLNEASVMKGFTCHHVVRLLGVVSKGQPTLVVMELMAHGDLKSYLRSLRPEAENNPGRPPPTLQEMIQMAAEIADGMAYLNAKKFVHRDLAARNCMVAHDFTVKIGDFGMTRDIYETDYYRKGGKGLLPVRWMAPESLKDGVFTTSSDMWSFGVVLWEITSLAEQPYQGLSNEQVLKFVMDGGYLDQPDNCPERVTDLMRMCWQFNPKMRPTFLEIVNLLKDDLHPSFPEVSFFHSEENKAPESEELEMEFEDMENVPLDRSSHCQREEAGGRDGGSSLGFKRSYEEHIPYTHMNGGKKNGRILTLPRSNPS
Experiment [10] addresses Serine/threonine-protein kinase 38-like (Homo sapiens) (UniProt Q9Y2H1). Kind of experiment: Inhibition of NDR2 at 1 uM.
The target in experiment [11] is Protein kinase C theta type (Homo sapiens) (UniProt Q04759). The experiment in a line: Inhibition of PRKCQ at 1 uM.
Experiment [12] addresses Serine/threonine-protein kinase Chk2 (Homo sapiens) (UniProt O96017). The experiment in a line: Inhibition of CHEK2 at 1 uM.
Experiment [13] concerns the target T1, Uncharacterized serine/threonine-protein kinase SBK3 (Homo sapiens) (UniProt P0C264).
T1 sequence (whole entry): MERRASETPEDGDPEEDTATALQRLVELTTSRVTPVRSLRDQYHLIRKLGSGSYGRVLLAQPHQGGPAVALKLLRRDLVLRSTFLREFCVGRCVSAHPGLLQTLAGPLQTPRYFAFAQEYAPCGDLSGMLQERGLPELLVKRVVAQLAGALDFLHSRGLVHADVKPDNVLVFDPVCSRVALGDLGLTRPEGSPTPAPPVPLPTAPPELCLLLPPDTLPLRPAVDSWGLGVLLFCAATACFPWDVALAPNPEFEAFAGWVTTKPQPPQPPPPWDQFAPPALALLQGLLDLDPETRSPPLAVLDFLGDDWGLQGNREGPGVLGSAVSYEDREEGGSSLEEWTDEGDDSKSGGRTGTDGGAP
Kind of experiment: Inhibition of SgK110 at 1 uM.

For experiment [14], the system named is Phosphatidylinositol 4,5-bisphosphate 3-kinase catalytic subunit alpha isoform (Homo sapiens), P42336 [Q546K]. The experiment in a line: Inhibition of PIK3CA Q546K mutant at 1 uM.
Sequence of Phosphatidylinositol 4,5-bisphosphate 3-kinase catalytic subunit alpha isoform (Homo sapiens), P42336 [Q546K] (P42336 whole entry Q546K, canonical isoform): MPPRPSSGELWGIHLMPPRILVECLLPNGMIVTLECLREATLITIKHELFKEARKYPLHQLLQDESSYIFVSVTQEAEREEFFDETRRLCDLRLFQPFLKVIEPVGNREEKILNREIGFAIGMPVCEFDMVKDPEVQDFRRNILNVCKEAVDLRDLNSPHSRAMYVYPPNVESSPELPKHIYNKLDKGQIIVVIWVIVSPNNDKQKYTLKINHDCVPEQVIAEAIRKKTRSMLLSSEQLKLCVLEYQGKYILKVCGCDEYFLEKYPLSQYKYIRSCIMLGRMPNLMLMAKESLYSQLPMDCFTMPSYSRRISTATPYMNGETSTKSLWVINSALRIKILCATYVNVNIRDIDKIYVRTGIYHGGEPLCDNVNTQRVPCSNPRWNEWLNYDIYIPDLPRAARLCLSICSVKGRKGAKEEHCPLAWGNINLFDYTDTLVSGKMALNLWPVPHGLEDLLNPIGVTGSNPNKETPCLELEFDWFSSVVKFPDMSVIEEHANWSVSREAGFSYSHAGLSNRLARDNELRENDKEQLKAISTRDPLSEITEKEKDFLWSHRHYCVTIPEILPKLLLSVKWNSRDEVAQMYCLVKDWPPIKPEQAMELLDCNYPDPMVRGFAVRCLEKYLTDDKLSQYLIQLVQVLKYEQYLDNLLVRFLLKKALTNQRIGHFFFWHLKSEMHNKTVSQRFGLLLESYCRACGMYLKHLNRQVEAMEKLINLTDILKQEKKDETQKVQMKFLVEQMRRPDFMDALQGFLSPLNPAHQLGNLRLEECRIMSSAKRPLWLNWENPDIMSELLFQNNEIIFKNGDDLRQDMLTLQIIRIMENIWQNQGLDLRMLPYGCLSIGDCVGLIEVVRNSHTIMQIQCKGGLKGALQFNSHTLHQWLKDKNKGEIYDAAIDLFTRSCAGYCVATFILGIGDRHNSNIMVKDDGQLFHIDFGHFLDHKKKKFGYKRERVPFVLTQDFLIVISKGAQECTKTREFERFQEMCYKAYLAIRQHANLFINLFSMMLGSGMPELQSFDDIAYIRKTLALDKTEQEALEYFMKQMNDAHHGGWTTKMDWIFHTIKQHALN
The target in experiment [15] is Serine/threonine-protein kinase SIK3 (Homo sapiens) (UniProt Q9Y2K2). The experiment in a line: Inhibition of QSK at 1 uM.
Sequence of Serine/threonine-protein kinase SIK3 (Homo sapiens) (Q9Y2K2 whole entry, looked up): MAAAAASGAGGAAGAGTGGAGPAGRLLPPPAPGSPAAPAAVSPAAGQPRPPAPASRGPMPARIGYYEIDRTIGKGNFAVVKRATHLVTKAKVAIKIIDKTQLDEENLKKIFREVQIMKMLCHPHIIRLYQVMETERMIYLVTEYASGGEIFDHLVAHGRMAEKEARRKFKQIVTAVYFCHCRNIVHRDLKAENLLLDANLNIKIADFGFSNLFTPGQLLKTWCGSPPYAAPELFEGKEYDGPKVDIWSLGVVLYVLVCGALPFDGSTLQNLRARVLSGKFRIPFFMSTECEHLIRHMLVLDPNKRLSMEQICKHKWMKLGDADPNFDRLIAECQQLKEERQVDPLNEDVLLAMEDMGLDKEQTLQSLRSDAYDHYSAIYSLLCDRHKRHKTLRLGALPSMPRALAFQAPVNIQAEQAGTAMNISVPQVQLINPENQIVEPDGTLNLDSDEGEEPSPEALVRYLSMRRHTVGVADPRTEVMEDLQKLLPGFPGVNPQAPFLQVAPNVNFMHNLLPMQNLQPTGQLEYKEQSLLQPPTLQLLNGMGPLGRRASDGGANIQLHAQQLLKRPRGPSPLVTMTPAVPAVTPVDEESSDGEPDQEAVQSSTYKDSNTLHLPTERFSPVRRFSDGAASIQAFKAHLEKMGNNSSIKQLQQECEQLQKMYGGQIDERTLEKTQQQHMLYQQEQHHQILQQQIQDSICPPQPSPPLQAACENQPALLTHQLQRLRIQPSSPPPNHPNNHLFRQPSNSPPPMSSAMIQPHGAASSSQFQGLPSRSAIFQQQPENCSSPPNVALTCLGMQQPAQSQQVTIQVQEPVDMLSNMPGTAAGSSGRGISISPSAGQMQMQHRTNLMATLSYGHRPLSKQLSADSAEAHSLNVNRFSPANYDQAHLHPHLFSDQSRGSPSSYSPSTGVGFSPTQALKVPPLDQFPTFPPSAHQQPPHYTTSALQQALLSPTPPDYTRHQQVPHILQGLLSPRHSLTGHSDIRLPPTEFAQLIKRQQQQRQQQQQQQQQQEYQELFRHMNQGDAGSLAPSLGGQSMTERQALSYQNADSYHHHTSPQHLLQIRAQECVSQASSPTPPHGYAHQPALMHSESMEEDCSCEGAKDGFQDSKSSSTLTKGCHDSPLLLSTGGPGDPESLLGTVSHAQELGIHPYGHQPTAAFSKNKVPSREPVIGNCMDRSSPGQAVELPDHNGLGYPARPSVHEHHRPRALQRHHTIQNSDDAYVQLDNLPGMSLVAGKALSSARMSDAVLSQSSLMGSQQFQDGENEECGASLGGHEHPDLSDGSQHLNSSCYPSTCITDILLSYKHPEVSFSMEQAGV
Experiment [16] addresses T2, Serine/threonine-protein kinase DCLK2 (Homo sapiens) (UniProt Q8N568).
T2 sequence (whole entry): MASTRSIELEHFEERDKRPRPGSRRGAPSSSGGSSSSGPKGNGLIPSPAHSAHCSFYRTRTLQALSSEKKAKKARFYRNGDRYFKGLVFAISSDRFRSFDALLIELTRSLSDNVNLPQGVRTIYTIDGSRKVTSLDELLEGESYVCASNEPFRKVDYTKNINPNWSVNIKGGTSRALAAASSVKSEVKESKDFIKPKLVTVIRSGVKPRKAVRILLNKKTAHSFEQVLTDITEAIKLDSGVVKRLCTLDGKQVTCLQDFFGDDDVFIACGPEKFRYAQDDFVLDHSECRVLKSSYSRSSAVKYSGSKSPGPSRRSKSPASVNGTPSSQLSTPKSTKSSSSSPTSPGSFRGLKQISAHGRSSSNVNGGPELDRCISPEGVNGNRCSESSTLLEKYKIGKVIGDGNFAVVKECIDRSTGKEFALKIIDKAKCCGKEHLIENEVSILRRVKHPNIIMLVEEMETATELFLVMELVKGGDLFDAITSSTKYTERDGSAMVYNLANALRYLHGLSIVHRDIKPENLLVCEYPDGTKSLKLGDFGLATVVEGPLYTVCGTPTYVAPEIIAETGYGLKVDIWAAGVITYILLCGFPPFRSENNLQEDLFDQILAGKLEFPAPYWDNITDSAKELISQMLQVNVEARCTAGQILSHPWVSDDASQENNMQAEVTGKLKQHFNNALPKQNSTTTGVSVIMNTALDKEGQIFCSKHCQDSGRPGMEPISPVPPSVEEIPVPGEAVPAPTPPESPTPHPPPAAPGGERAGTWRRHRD
Kind of experiment: Inhibition of DCAMKL2 at 1 uM.

For experiment [17], the target named is Cyclin-dependent kinase 17 (Homo sapiens) (UniProt Q00537). Kind of experiment: Inhibition of PCTK2 at 1 uM.

As usually defined, the inhibition is the percentage by which the read-out fell short of the control.

SMILES strings stand for the structures.

Sequence of Serine/threonine-protein kinase 38-like (Homo sapiens) (Q9Y2H1 2-464 limits assumed): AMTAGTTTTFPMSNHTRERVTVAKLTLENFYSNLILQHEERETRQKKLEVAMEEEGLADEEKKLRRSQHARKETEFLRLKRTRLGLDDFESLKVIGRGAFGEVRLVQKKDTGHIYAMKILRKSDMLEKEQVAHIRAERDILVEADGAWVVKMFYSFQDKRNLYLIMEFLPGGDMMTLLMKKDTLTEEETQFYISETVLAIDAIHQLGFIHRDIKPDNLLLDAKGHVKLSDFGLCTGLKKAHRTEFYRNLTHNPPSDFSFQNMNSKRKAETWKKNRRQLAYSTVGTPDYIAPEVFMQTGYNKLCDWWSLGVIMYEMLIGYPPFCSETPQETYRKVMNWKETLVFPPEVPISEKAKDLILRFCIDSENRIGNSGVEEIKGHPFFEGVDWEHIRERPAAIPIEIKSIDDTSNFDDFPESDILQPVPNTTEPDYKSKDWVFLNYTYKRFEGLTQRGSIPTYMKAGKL
Sequence of Serine/threonine-protein kinase Chk2 (Homo sapiens) (O96017 whole entry): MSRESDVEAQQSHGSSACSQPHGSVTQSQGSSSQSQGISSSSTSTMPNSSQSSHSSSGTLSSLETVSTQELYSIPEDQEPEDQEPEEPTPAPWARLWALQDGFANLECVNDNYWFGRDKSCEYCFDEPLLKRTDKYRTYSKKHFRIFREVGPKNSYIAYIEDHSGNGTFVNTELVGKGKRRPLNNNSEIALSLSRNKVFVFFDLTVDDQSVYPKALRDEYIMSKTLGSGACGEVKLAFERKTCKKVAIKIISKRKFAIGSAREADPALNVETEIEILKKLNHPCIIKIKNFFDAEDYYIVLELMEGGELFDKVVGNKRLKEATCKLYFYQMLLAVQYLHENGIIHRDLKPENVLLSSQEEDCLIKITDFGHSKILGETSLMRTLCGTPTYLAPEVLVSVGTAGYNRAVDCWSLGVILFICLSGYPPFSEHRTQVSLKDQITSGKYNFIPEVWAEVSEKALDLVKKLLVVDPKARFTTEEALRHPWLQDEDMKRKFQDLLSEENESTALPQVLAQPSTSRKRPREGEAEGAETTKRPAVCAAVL

As to `O=C(c1ccc(-c2cnc3c(c2)N(Cc2cc(Cl)ccc2C(F)(F)F)CCN3)cc1)N1CCCCC1`, the inhibition in experiment [1], in experiment [2], in experiment [3], in experiment [4], in experiment [5] and in experiment [6] was below 50% each time. The inhibition in [7], in experiment [8], in experiment [9] and in experiment [10] was below 50% in each case.

On to `CN1CCN(c2ccc(-c3cnc4c(c3)N(Cc3c(F)ccc(F)c3Cl)CCN4)cn2)CC1`, for which the inhibition is 83% in [1]; below 50% in experiment [2]; below 50% in [11]; below 50% in [3]; below 50% in [4]; below 50% in experiment [12]. Besides, the inhibition in experiment [5], in experiment [13], in experiment [6], in experiment [7], in experiment [8] and in experiment [14] was below 50% each time. Besides, the inhibition in experiment [15], in [9], in [16], in experiment [10] and in [17] was below 50% in each case.

With `COC1CCN(C(=O)c2ccc(-c3cnc4c(c3)N(Cc3cc(Cl)ccc3C(F)(F)F)CCN4)cc2)CC1`, the inhibition in experiment [1], in [2], in experiment [3], in [4], in experiment [5] and in experiment [6] was below 50% each time. Besides, the inhibition in experiment [7], in [8], in experiment [9] and in [10] was below 50% each time.

As to `O=C(O)c1ccc(-c2cnc3c(c2)N(Cc2cc(Cl)ccc2C(F)(F)F)CCN3)cc1`, the inhibition in [1], in experiment [2], in [3], in [4], in experiment [5] and in experiment [6] was below 50% in each case. Further, the inhibition in experiment [7], in experiment [8], in experiment [9] and in experiment [10] was below 50% each time.

For `FC(F)(F)c1ccc(Cl)cc1CN1CCNc2ncc(-c3ccnc(N4CCNCC4)c3)cc21`, the inhibition in experiment [1] is below 50%; in experiment [2], 76%; in experiment [11] it was below 50%; in [3], below 50%; in [4] it was below 50%; in experiment [12], below 50%. Also, the inhibition is below 50% in experiment [5]; 96% in experiment [13]; below 50% in experiment [6]; below 50% in experiment [7]; below 50% in experiment [8]; below 50% in experiment [14]. Besides, the inhibition in experiment [15] is below 50%; in [9], below 50%; in experiment [16], 96%; in experiment [10] it was below 50%; in experiment [17], below 50%.

As to `CN1CCN(c2ccc(-c3cnc4c(c3)N(Cc3cc(Cl)ccc3Cl)CCN4)cn2)CC1`, the inhibition in experiment [1], in experiment [2], in experiment [11], in [3], in experiment [4] and in experiment [12] was below 50% throughout. Also, the inhibition in experiment [5], in experiment [13], in experiment [6], in experiment [7], in [8] and in [14] was below 50% each time. Moreover, the inhibition in experiment [15], in experiment [9], in experiment [16], in experiment [10] and in experiment [17] was below 50% each time.

For `O=C(c1ccc(-c2cnc3c(c2)N(Cc2cc(Cl)ccc2C(F)(F)F)CCN3)cc1)N1CCC(N2CCCC2)CC1`, the inhibition in [1] is 75.9%; in experiment [2] it was below 50%; in experiment [3] it was below 50%; in experiment [4] it was below 50%; in experiment [5], below 50%; in experiment [6] it was below 50%. Further, the inhibition in [7], in [8], in experiment [9] and in experiment [10] was below 50% in each case.

For the compound `CN1CCN(c2ccc(-c3cnc4c(c3)N(Cc3cc(Cl)ccc3C(F)(F)F)CCN4)cn2)CC1`, the inhibition in experiment [1], in experiment [2], in experiment [11], in experiment [3], in experiment [4] and in experiment [12] was below 50% in each case. The inhibition in experiment [5], in experiment [13], in [6], in experiment [7], in experiment [8] and in experiment [14] was below 50% in each case. Also, the inhibition in experiment [15], in experiment [9], in experiment [16], in experiment [10] and in experiment [17] was below 50% in each case.

`CC(=O)N1CCN(c2cc(-c3cnc4c(c3)N(Cc3cc(Cl)ccc3C(F)(F)F)CCN4)ccn2)CC1`: the inhibition in [1], in experiment [2], in experiment [11], in experiment [3], in experiment [4] and in experiment [12] was below 50% each time. In addition, the inhibition was below 50% in [5]; 71% in experiment [13]; below 50% in experiment [6]; below 50% in [7]; below 50% in experiment [8]; below 50% in experiment [14]. Moreover, the inhibition in experiment [15], in experiment [9], in experiment [16], in experiment [10] and in experiment [17] was below 50% throughout.

Take `CN1CCN(c2ccc(-c3cnc4c(c3)N(Cc3cc(F)ccc3F)CCN4)cn2)CC1`: the inhibition in experiment [1], in experiment [2], in experiment [11], in [3], in experiment [4] and in experiment [12] was below 50% in each case. In addition, the inhibition in experiment [5], in experiment [13], in experiment [6], in experiment [7], in experiment [8] and in [14] was below 50% each time. In addition, the inhibition in experiment [15], in experiment [9], in experiment [16], in [10] and in experiment [17] was below 50% throughout.

(Values after ChEMBL document CHEMBL1165965, “Synthesis and structure-activity relationships of 1,2,3,4-tetrahydropyrido[2,3-b]pyrazines as potent and selective inhibitors of the anaplastic lymphoma kinase” (Bioorg Med Chem, 2010).)
